# Assay results as given in ChEMBL document CHEMBL2331542, “Synthesis and in vitro antibacterial activity of quinolone/naphthyridone derivatives containing 3-alkoxyimino-4-(methyl)aminopiperidine scaffolds” (2013).
# How the values were obtained:
# Type in all cases: functional
# Escherichia coli [1] = test: Antibacterial activity against extended-spectrum beta-lactamase-producing Escherichia coli isolate 12-4
# How it was run: (§1)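 MIC determined in vitro by a standard technique and defined as the lowest compound concentration giving complete inhibition of bacterial growth. The Gram-positive and Gram-negative panels were tested alongside gemifloxacin, levofloxacin and ciprofloxacin reference drugs.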
# Escherichia coli [2] = test: Antibacterial activity against extended-spectrum beta-lactamase-producing Escherichia coli isolate 12-2; how it was run: as §1
# Escherichia coli [3] = test: Antibacterial activity against extended-spectrum beta-lactamase-producing Escherichia coli isolate 12-1; how it was run: as §1
# Escherichia coli [4] = test: Antibacterial activity against Escherichia coli isolate 12-5; how it was run: as §1
# Escherichia coli [5] = test: Antibacterial activity against Escherichia coli isolate 12-4; how it was run: as §1
# Escherichia coli [6] = test: Antibacterial activity against Escherichia coli isolate 12-1; how it was run: as §1
# Escherichia coli [7] = test: Antibacterial activity against Escherichia coli ATCC 25922; how it was run: as §1
# Streptococcus pneumoniae [8] = test: Antibacterial activity against Streptococcus pneumoniae isolate 12-5; how it was run: as §1
# Streptococcus pneumoniae [9] = test: Antibacterial activity against Streptococcus pneumoniae isolate 12-2; how it was run: as §1
# [10] = tested on: Staphylococcus epidermidis; test: Antibacterial activity against methicillin-resistant Staphylococcus epidermidis isolate 12-35
# How it was run: (§2)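 MIC determined in vitro by standard techniques, defined as the lowest compound concentration giving complete inhibition of bacterial growth. Gemifloxacin, levofloxacin and ciprofloxacin were tested alongside as reference drugs.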
# [11] = tested on: Staphylococcus epidermidis; test: Antibacterial activity against methicillin-resistant Staphylococcus epidermidis isolate 12-33; how it was run: as §2
# [12] = tested on: Staphylococcus epidermidis; test: Antibacterial activity against methicillin-resistant Staphylococcus epidermidis isolate 12-5; how it was run: as §2
# [13] = tested on: Staphylococcus epidermidis; test: Antibacterial activity against methicillin-sensitive Staphylococcus epidermidis isolate 12-3; how it was run: as §1
# [14] = tested on: Staphylococcus epidermidis; test: Antibacterial activity against methicillin-sensitive Staphylococcus epidermidis isolate 12-2; how it was run: as §1
# [15] = tested on: Staphylococcus epidermidis; test: Antibacterial activity against methicillin-sensitive Staphylococcus epidermidis isolate 12-1; how it was run: as §1
# Staphylococcus aureus [16] = test: Antibacterial activity against methicillin-resistant Staphylococcus aureus isolate 12-15; how it was run: as §2
# Staphylococcus aureus [17] = test: Antibacterial activity against methicillin-resistant Staphylococcus aureus isolate 12-13; how it was run: as §2
# Staphylococcus aureus [18] = test: Antibacterial activity against methicillin-resistant Staphylococcus aureus isolate 12-3; how it was run: as §2
# Staphylococcus aureus [19] = test: Antibacterial activity against methicillin-sensitive Staphylococcus aureus isolate 12-10; how it was run: as §1
# Staphylococcus aureus [20] = test: Antibacterial activity against methicillin-sensitive Staphylococcus aureus isolate 12-7; how it was run: as §1
# Staphylococcus aureus [21] = test: Antibacterial activity against methicillin-sensitive Staphylococcus aureus isolate 12-6; how it was run: as §1
# Staphylococcus aureus [22] = test: Antibacterial activity against Staphylococcus aureus […]; how it was run: as §1
# Pseudomonas aeruginosa [23] = test: Antibacterial activity against Pseudomonas aeruginosa isolate 12-2; how it was run: as §1
# Pseudomonas aeruginosa [24] = test: Antibacterial activity against Pseudomonas aeruginosa isolate 12-1; how it was run: as §1
# Pseudomonas aeruginosa [25] = test: Antibacterial activity against Pseudomonas aeruginosa ATCC 27853; how it was run: as §1
# Klebsiella pneumoniae [26] = test: Antibacterial activity against extended-spectrum beta-lactamase-producing Klebsiella pneumoniae isolate 12-4; how it was run: as §1
# Klebsiella pneumoniae [27] = test: Antibacterial activity against extended-spectrum beta-lactamase-producing Klebsiella pneumoniae isolate 12-2; how it was run: as §1
# Klebsiella pneumoniae [28] = test: Antibacterial activity against extended-spectrum beta-lactamase-producing Klebsiella pneumoniae isolate 12-1; how it was run: as §1
# Klebsiella pneumoniae [29] = test: Antibacterial activity against Klebsiella pneumoniae isolate 12-4; how it was run: as §1
# Klebsiella pneumoniae [30] = test: Antibacterial activity against Klebsiella pneumoniae isolate 12-2; how it was run: as §1
# Klebsiella pneumoniae [31] = test: Antibacterial activity against Klebsiella pneumoniae isolate 12-1; how it was run: as §1
Compound,MIC (Escherichia coli [1]) [µg/mL],MIC (Escherichia coli [2]) [µg/mL],MIC (Escherichia coli [3]) [µg/mL],MIC (Escherichia coli [4]) [µg/mL],MIC (Escherichia coli [5]) [µg/mL],MIC (Escherichia coli [6]) [µg/mL],MIC (Escherichia coli [7]) [µg/mL],MIC (Streptococcus pneumoniae [8]) [µg/mL],MIC (Streptococcus pneumoniae [9]) [µg/mL],MIC [10] [µg/mL],MIC [11] [µg/mL],MIC [12] [µg/mL],MIC [13] [µg/mL],MIC [14] [µg/mL],MIC [15] [µg/mL],MIC (Staphylococcus aureus [16]) [µg/mL],MIC (Staphylococcus aureus [17]) [µg/mL],MIC (Staphylococcus aureus [18]) [µg/mL],MIC (Staphylococcus aureus [19]) [µg/mL],MIC (Staphylococcus aureus [20]) [µg/mL],other results
CCO/N=C1\CN(c2c(F)cc3c(=O)c(C(=O)O)cn4c3c2OC[C@@H]4C)CCC1NC (some centres undefined),64,> 128,> 128,> 128,> 128,4,16,8,1,0.5,8,0.5,0.5,2,0.5,1,1,1,> 128,128,MIC (Staphylococcus aureus [21]): 1 µg/mL; MIC (Staphylococcus aureus [22]): 0.5 µg/mL; MIC (Pseudomonas aeruginosa [23]): 8 µg/mL; MIC (Pseudomonas aeruginosa [24]): 16 µg/mL; MIC (Pseudomonas aeruginosa [25]): 32 µg/mL; MIC (Klebsiella pneumoniae [26]): > 128 µg/mL; MIC (Klebsiella pneumoniae [27]): 32 µg/mL; MIC (Klebsiella pneumoniae [28]): 8 µg/mL; MIC (Klebsiella pneumoniae [29]): 1 µg/mL; MIC (Klebsiella pneumoniae [30]): 1 µg/mL; MIC (Klebsiella pneumoniae [31]): 2 µg/mL
O=C1NC2CCN(c3nc4c(cc3F)c(=O)c(C(=O)O)cn4C3CC3)CC2O1 (centres undefined),64,> 128,> 128,> 128,> 128,16,1,0.5,2,0.5,1,0.5,1,2,1,2,2,2,0.5,128,MIC (Staphylococcus aureus [21]): 1 µg/mL; MIC (Staphylococcus aureus [22]): 1 µg/mL; MIC (Pseudomonas aeruginosa [23]): 16 µg/mL; MIC (Pseudomonas aeruginosa [24]): 16 µg/mL; MIC (Pseudomonas aeruginosa [25]): 8 µg/mL; MIC (Klebsiella pneumoniae [26]): 128 µg/mL; MIC (Klebsiella pneumoniae [27]): > 128 µg/mL; MIC (Klebsiella pneumoniae [28]): 128 µg/mL; MIC (Klebsiella pneumoniae [29]): 32 µg/mL; MIC (Klebsiella pneumoniae [30]): 2 µg/mL; MIC (Klebsiella pneumoniae [31]): 2 µg/mL
CO/N=C1\CN(c2nc3c(cc2F)c(=O)c(C(=O)O)cn3C2CC2)CCC1N (centres undefined),32,64,> 128,> 128,> 128,2,32,4,0.25,2,4,2,0.5,2,0.5,0.25,0.25,0.25,2,32,MIC (Staphylococcus aureus [21]): 0.25 µg/mL; MIC (Staphylococcus aureus [22]): 0.25 µg/mL; MIC (Pseudomonas aeruginosa [23]): 8 µg/mL; MIC (Pseudomonas aeruginosa [24]): 8 µg/mL; MIC (Pseudomonas aeruginosa [25]): 32 µg/mL; MIC (Klebsiella pneumoniae [26]): > 128 µg/mL; MIC (Klebsiella pneumoniae [27]): 8 µg/mL; MIC (Klebsiella pneumoniae [28]): 8 µg/mL; MIC (Klebsiella pneumoniae [29]): 0.125 µg/mL; MIC (Klebsiella pneumoniae [30]): 0.25 µg/mL; MIC (Klebsiella pneumoniae [31]): 0.25 µg/mL
CCO/N=C1\CN(c2nc3c(cc2F)c(=O)c(C(=O)O)cn3C2CC2)CCC1NC (centres undefined),32,> 128,> 128,> 128,> 128,32,4,0.25,0.25,1,0.25,1,1,4,1,4,4,4,0.5,32,MIC (Staphylococcus aureus [21]): 0.25 µg/mL; MIC (Staphylococcus aureus [22]): 0.5 µg/mL; MIC (Pseudomonas aeruginosa [23]): 128 µg/mL; MIC (Pseudomonas aeruginosa [24]): 128 µg/mL; MIC (Pseudomonas aeruginosa [25]): 4 µg/mL; MIC (Klebsiella pneumoniae [26]): > 128 µg/mL; MIC (Klebsiella pneumoniae [27]): > 128 µg/mL; MIC (Klebsiella pneumoniae [28]): 64 µg/mL; MIC (Klebsiella pneumoniae [29]): 2 µg/mL; MIC (Klebsiella pneumoniae [30]): 4 µg/mL; MIC (Klebsiella pneumoniae [31]): 4 µg/mL
